Screens (PubChem BioAssay)
Shown are actives, neighbours in structure and some others; about 1.2% of the full set was active somewhere.
RanGTP-Imp inh: inhibitors of RanGTP-importin-beta interaction, primary screen, biochemical, FRET, CFP-Ran, YFP-importin-beta, homogeneous. cell-free CFP-Ran/YFP-importin-beta FRET ratio. hit rate 1.1% among 300,000. inhibition, % (no concentration beside the values);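 active means more than half of the replicate wells show a fall in the fluorescence ratio signal beyond about 16%, limit read from the data, passing the limit was not always enough; inconclusive means exactly half of the replicate wells pass the set limit; inactive means fewer than half of replicates pass the limit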
Runt-CBFb FRET: inhibitors of RUNX1 Runt–CBFb binding, primary screen, biochemical, FRET, Cerulean-Runt, Venus-CBFb, uHTS | Runt-related transcription factor 1 (Homo sapiens) + Core-binding factor subunit beta … | Cerulean-Runt/Venus-CBFb FRET ratio 530/480, 1 h | hit rate 0.46% among 220,000 | inhibition, % at 20 µM | AID 1496, 2009;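 active means inhibition over about 50% at 20 µM in the single-dose screen, limit read from the data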
Target sequence (Q01196 whole entry, looked up): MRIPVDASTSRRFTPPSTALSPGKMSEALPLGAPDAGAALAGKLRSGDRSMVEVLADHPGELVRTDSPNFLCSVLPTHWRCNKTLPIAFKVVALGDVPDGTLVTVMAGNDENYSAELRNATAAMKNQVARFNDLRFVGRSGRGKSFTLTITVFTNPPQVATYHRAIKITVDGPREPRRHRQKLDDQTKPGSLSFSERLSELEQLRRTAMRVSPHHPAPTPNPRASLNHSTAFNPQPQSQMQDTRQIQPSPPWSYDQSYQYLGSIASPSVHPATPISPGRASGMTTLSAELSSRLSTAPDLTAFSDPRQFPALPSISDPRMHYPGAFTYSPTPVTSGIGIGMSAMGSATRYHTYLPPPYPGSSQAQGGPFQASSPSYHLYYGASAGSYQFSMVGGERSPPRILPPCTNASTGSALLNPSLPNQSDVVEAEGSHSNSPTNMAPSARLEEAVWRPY
Target sequence (Q13951 whole entry, looked up): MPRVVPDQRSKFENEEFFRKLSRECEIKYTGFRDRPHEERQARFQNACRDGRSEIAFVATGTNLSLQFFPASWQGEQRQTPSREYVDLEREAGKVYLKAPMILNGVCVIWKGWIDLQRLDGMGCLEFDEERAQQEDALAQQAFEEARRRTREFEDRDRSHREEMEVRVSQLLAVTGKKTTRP
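System: Cerulean-labeled Runt domain protein | Quantity: 100 nM of each labeled protein | Schedule: 1 h compound exposure, room temperature | Detection: Fluorescence energy transfer, 422 nm excitation, 530/480 nm emission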
CaV13 FRET inh: Disruptors of the CACNA1D IQ motif to Ca2+-dependent inactivation inhibitor domain association, primary screening, Förster resonance energy transfer in intact living …. AID 743397. inhibition, % at 12.3 µM. HEK cells, CFP/YFP FRET ICDI-IQ, plate reader, 10 min; percent FRET-ratio fall versus neutral wells. hit rate 0.098% among 340,000;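 active means mean replicate inhibition of at least 30% and at least 1% of replicates passing that level; inconclusive means only one of the two criteria is met; inactive means neither criterion is met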
Runt-SMMHC FRET: inhibitors of RUNX1 Runt–CBFb-SMMHC binding, primary screen, biochemical, FRET, Cerulean-Runt, Venus-CBFb-SMMHC, uHTS | hit rate 0.74% among 220,000 | Cerulean-Runt/Venus-CBFb-SMMHC FRET ratio 530/480, 1 h | inhibition, % at 20 µM | AID 1434, 2008;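 active means mean inhibition across duplicate retests at 20 µM reaching about 50%, limit read from the data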;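 further: inhibitors lower the FRET ratio by blocking Runt binding to CBFb-SMMHC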
Of the large screens only hits and unclear results are named; the others gave an inactive call.

CC(=O)Nc1ccccc1OCC(=O)NCCc1ccc(Cl)cc1Cl	none
Cc1cc(C)c2c(N)c(C(=O)c3ccc(Cl)cc3Cl)sc2n1	none
CCCCCCC12Cc3cc(OC)c(OC)cc3C(O1)C1=C(O2)C(C)(C)CCC1=O (centres undefined)	none (no result: RanGTP-Imp inh, Runt-CBFb FRET, Runt-SMMHC FRET)
Cc1[nH][nH]c(=O)c1C	none (no result: RanGTP-Imp inh, Runt-CBFb FRET, Runt-SMMHC FRET)
CCN1CCN(c2nc3ccccc3nc2C(C#N)S(=O)(=O)c2ccc(C)cc2)CC1 (centres undefined)	RanGTP-Imp inh 82.4
N#C/C(=C/c1ccc(C(=O)O)cc1)C(=O)NCc1ccccc1	none
CCCNC(=O)COC(=O)c1cc2c(=O)n3ccccc3nc2s1	Runt-CBFb FRET 83, Runt-SMMHC FRET 121
Cn1c(=O)c2cc(S(=O)(=O)NCCC(=O)NCc3ccccc3Cl)ccc2n(C)c1=O	Runt-CBFb FRET 137.5
O=C(c1ccc(Cl)cc1)N1CCN(c2ccc(F)cc2)CC1	Runt-SMMHC FRET 72
CC(C)Cn1c(N)c(C(=O)NCCN2CCOCC2)c2nc3ccccc3nc21	RanGTP-Imp inh 94, Runt-SMMHC FRET 95
Cc1ccc(/C=C(\C#N)C(=O)NC(C)C)o1	none
COc1cccc2c(=O)c3ccoc3n(C)c12	none (no result: CaV13 FRET inh)
N#C/C(=C\c1ccc(N2CCOCC2)o1)C(=O)NCCc1ccccc1	RanGTP-Imp inh 53, CaV13 FRET inh active, Runt-SMMHC FRET 94
O=c1ccc(-c2ccc(S(=O)(=O)Nc3cccc(Br)c3)o2)n[nH]1	none (no result: Runt-CBFb FRET, Runt-SMMHC FRET)
COC(=O)Cn1c(=NC(=O)c2ccc(S(=O)(=O)N3CCc4ccccc4C3)cc2)sc2cc(OC)ccc21	RanGTP-Imp inh 23.1
N#Cc1ccc(CSc2ccc(S(=O)(=O)N3CCCCCC3)cn2)cc1	none (no result: RanGTP-Imp inh, Runt-CBFb FRET, Runt-SMMHC FRET)
Cc1ccc(S[C@@H](CCN2CC[C@H](O)CCC2=O)c2ccccc2)cc1	CaV13 FRET inh 33 (no result: Runt-CBFb FRET, Runt-SMMHC FRET)
Cc1ccc(S(=O)(=O)C(C#N)c2nc3ccccc3nc2N2CCCC2)cc1 (centres undefined)	none
Cc1cccc2c1-c1sc(C(=O)Nc3nccs3)cc1CO2	RanGTP-Imp inh 22.3
O=C(N[C@@H]1CC[C@@H](CCNS(=O)(=O)c2ccc(Cl)cc2)O[C@@H]1CO)c1cccnc1	none (no result: RanGTP-Imp inh, Runt-CBFb FRET, Runt-SMMHC FRET)
Cc1c(C(=O)NCc2cccc(Cl)c2)sc(=O)n1Cc1cccc(F)c1	none (no result: RanGTP-Imp inh, Runt-CBFb FRET, Runt-SMMHC FRET)
CSCCC(NC(C)=O)C(=O)Oc1ccc2c3c(c(=O)oc2c1)CCCC3 (centres undefined)	Runt-SMMHC FRET 82.4 (no result: RanGTP-Imp inh)
Cc1noc(C)c1-c1ccc(C(=O)NCCN2CCOCC2)c2occc12	none (no result: RanGTP-Imp inh, Runt-CBFb FRET, Runt-SMMHC FRET)
O=C(Nc1ccc(Cl)cn1)c1cc2c(s1)-c1ccccc1OC2	RanGTP-Imp inh 58.0
Cc1cc(C)c2c(N)c(C(=O)Nc3ncc(C)s3)sc2n1	Runt-CBFb FRET 65.1, Runt-SMMHC FRET 95.4 (no result: RanGTP-Imp inh)
CCOC(=O)NC(=O)C(=CNc1ccc(C)cc1)C(=O)NC(=O)OCC	RanGTP-Imp inh inconclusive
CCOc1ccc(S(=O)(=O)N2CCC(C(=O)NC3CC3)CC2)cc1C	none (no result: Runt-CBFb FRET, Runt-SMMHC FRET)
Oc1c(CN2CCOCC2)cc(COCc2ccccc2)c2cccnc12	none
COc1cccc2sc3ccc(C#CC4(O)CCCCC4)cc3c(=O)c12	RanGTP-Imp inh 49 (no result: Runt-CBFb FRET, Runt-SMMHC FRET)
C=CC[C@H]1CC(Cc2ccccc2)=C[C@H](CC=C)N1	none
COC(=O)Cn1c(N)[n+](Cc2ccccc2)c2ccccc21	none (no result: Runt-CBFb FRET, Runt-SMMHC FRET)
Cc1cccc(-n2c(N)c(C(=O)NCCN3CCOCC3)c3nc4ccccc4nc32)c1	RanGTP-Imp inh 85, Runt-CBFb FRET 79, Runt-SMMHC FRET 61 (no result: CaV13 FRET inh)
OCCNc1nc(-c2ccccc2)c2cc(Cl)ccc2n1	Runt-SMMHC FRET 90.5
Fc1ccc(Br)cc1C1C=C(c2ccc(Br)s2)Nc2ncnn21 (centres undefined)	none (no result: CaV13 FRET inh)
CC(=O)Nc1ccc2cc3ccc(NC(C)=O)cc3nc2c1	RanGTP-Imp inh 37 (no result: Runt-SMMHC FRET)
CCCC(=O)NC(Nc1ccccc1F)C(Cl)(Cl)Cl (centres undefined)	Runt-CBFb FRET 67 (no result: CaV13 FRET inh)
Cc1ccc(S(=O)(=O)C(C#N)c2nc3ccccc3nc2OC(C)C)cc1 (centres undefined)	none (no result: CaV13 FRET inh)
CC(C)(C)NC(=O)C(C1CC1)n1c(=O)c(-c2ccccc2)nc2ccccc21 (centres undefined)	none (no result: RanGTP-Imp inh, Runt-CBFb FRET, Runt-SMMHC FRET)
Cc1cc2c(c(=O)o1)[C@@]1(C(=O)Nc3ccccc31)C1=C(CCCC1=O)O2	none (no result: RanGTP-Imp inh, Runt-CBFb FRET, Runt-SMMHC FRET)
O=C1NC[C@H](CCCCN2CCN(CCc3ccc(O)cc3)C(=O)C2=O)N(CCC2CCCCC2)C1=O	none (no result: RanGTP-Imp inh, Runt-CBFb FRET, Runt-SMMHC FRET)
C=CCN1C=C/C(=C\C=C(C#N)C#N)c2ccccc21	none
COc1cccc(C2C=C(c3ccc(Br)s3)Nc3ncnn32)c1OC (centres undefined)	Runt-SMMHC FRET 63 (no result: CaV13 FRET inh)
O=S(=O)(c1ccc(NC(=S)N2CCCCC2CO)cc1)N1CCOCC1 (centres undefined)	none (no result: RanGTP-Imp inh, Runt-CBFb FRET, Runt-SMMHC FRET)
Cc1cc(C)cc(-n2c3nc4ccccc4nc3c3c(=O)n(Cc4ccco4)cnc32)c1	RanGTP-Imp inh 19 (no result: CaV13 FRET inh, Runt-SMMHC FRET)
CC(C)C(NS(=O)(=O)c1ccc2c(c1)Cc1cc(S(=O)(=O)NC(C(=O)O)C(C)C)ccc1-2)C(=O)O (centres undefined)	none (no result: Runt-CBFb FRET, Runt-SMMHC FRET)
CC(C)N1CCC2(CC1)C(C#N)=C(N)NC(S)=C2C#N	Runt-SMMHC FRET 64 (no result: CaV13 FRET inh)
CCOCCCNC(=S)NCCCNc1nc2c(C)c(C)ccc2cc1C#N	none (no result: RanGTP-Imp inh)
COC(=O)c1sc2nc(C)cc(C)c2c1N	none
O=C(NCCCN1CCOCC1)C(=O)NCCc1ccccc1	none
C[C@@H]1CN([C@H](C)CO)C(=O)CCCn2nncc2CO[C@H]1CN(C)C(=O)Cc1ccccc1	none (no result: RanGTP-Imp inh, Runt-CBFb FRET, Runt-SMMHC FRET)
Cc1ccc(S(=O)(=O)N(CC(=O)N2CCOCC2)CC(=O)N2CCOCC2)cc1	RanGTP-Imp inh 32
CCOCCCNC(=S)N1CCCN(c2nc3cc(C)ccc3cc2C#N)CC1	Runt-SMMHC FRET 76.0
CCOc1ccc(S(=O)(=O)N2CCCC(C(=O)N3CCN(c4ccccc4)CC3)C2)cc1 (centres undefined)	none (no result: Runt-CBFb FRET, Runt-SMMHC FRET)
N#CC(c1nc2ccccc2nc1N1CCOCC1)S(=O)(=O)c1ccccc1 (centres undefined)	RanGTP-Imp inh 16.3
Nc1cccc2c1C(=O)N(CCOc1ccccc1F)C2=O	RanGTP-Imp inh 42 (no result: Runt-CBFb FRET, Runt-SMMHC FRET)
CCOCCCNC(=S)N1CCCN(c2nc3c(C)c(C)ccc3cc2C#N)CC1	RanGTP-Imp inh 50.9 (no result: Runt-CBFb FRET, Runt-SMMHC FRET)
COC(=O)C1=C(C)N(Cc2cccc(C(F)(F)F)c2)C(=NCc2ccc3c(c2)OCO3)NC1c1ccc(F)cc1 (centres undefined)	none (no result: RanGTP-Imp inh, Runt-CBFb FRET, Runt-SMMHC FRET)
Oc1ccc(Nc2nc(N3CCCC3)c3ccccc3n2)cc1	Runt-SMMHC FRET 70.9
Cc1cc(C)c2c(N)c(C(=O)c3cccc(Cl)c3)sc2n1	Runt-CBFb FRET 86.7, Runt-SMMHC FRET 59.6
